Source: PubChem (several laboratories)
NR2E3 ag-1: NR2E3 agonists in two-hybrid cells, primary screen, cell-based, luminescence, CHO-S, Gal4-NCOR/VP16-NR2E3; Photoreceptor-specific nuclear receptor (Homo sapiens), Q9Y5X4; luciferase; inhibition of corepressor binding, % at 3.98 µM; 0.35% of 360,000 active;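 active means inhibition above the mean of all tested compounds plus 3 SD, cut at about 70% in these data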;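 further: higher means lower luciferase signal from less NR2E3 corepressor binding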
Target sequence (Q9Y5X4 whole entry, looked up, the tested form may be a part): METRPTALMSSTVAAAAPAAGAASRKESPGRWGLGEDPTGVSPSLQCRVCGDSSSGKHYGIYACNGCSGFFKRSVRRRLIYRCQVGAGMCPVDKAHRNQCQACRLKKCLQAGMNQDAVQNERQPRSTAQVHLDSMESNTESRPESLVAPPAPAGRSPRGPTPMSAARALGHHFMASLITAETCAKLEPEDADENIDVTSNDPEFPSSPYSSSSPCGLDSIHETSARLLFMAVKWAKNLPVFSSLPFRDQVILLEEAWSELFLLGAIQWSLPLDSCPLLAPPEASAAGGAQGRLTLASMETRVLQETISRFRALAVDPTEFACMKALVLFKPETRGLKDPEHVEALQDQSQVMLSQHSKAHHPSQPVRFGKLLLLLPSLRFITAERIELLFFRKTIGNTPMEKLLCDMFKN
Rev-erbA mod: modulators of Rev-erb alpha DNA binding, primary screen, biochemical, FITC-DNA, fluorescence polarization, uHTS. Rev-erbα–FITC-DNA binding, 90 min. activity, % at 10 µM. 0.79% of 370,000 active. AID 1259318, 2017;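 active means activity above about 14%, limit read from the data; passing the limit was not always enough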
rCAG RNA binder: binders of r(CAG) RNA repeats, primary screen, biochemical, fluorescence. AID 651821, 2012. 1.3% of 370,000 active. inhibition, % at 3 µM. r(CAG) RNA repeat, TO-PRO-1 dye displacement fluorescence;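 active means inhibition above the plate cutoff, the mean of all test compounds on that plate plus 3 SD, cut at about 35% in these data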;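 further: higher means more dye released from RNA so lower well fluorescence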
NR2E3 ag-2: inhibitors of NR2E3-RetCOR corepressor binding, primary screen, NR2E3 agonist project, biochemical, TR-FRET, GST-NR2E3, biotin-RetCOR; Photoreceptor-specific nuclear receptor (Homo sapiens), Q9Y5X4; 1536-well; inhibition of corepressor binding, % at 4.78 µM; 0.12% of 320,000 active; AID 2300, 2010;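 active means percent inhibition above the cutoff of mean plus 3 SD of all tested compounds, set per screening campaign, cut at about 20% in these data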
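System: GST-tagged NR2E3 plus biotinylated RetCOR corepressor; Amount: 1.35 nM GST-tagged NR2E3 final; Dosing: single nominal compound dose of 4.8 µM; Schedule: 5 h incubation at 4 °C; Technique: TR-FRET with europium anti-GST and streptavidin-D2, 340 nm excitation; Controls: biotin wells as high control, 0.6% DMSO wells as low control.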
PG9 binder: binders of HIV-1 gp120 antibody PG9, primary screen, biochemical, TR-FRET; TR-FRET gp120-PG9 antibody binding; HIV-1 gp120 / PG9 antibody interaction; inhibition, % at 6.7 µM; 0.43% of 360,000 active; AID 624416, 2012; in the data active means inhibition above about 8.5%
NR2E3 ag conf: NR2E3 agonist confirmation in cells, cell-based, luminescence, CHO-S two-hybrid. shares compounds with NR2E3 ag-1. CHO-S mammalian two-hybrid NR2E3-NCOR, luciferase luminescence. inhibition, % at 3.98 µM. 51% of 2,300 active;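 active means average inhibition above a cutoff equal to the mean inhibition of all tested compounds plus one SD, cut at about 70% in these data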
GAL4-VP16 luc: GAL4-VP16 reporter modulators, confirmation, counter-screen for NR2E3 agonist project, cell-based, luminescence, CHO-S, high throughput | shares compounds with NR2E3 ag-1 | CHO-S GAL4-VP16 luciferase reporter | inhibition, % at 3.98 µM | 29% of 2,300 active;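 active means mean inhibition above a cutoff equal to the average over all tested compounds plus one standard deviation, cut at about 70% in these data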;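 further: luciferase from a UAS reporter driven by GAL4-VP16 transactivation; higher means less reporter light so more repression of VP16 activity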
PG9 binder conf: binders of anti-gp120 antibody PG9, confirmation, biochemical, TR-FRET. inhibition, % at 6.7 µM. 90% of 1,500 active. shares compounds with PG9 binder. TR-FRET PG9 antibody binding; in the data active means inhibition above about 9%
PGV04 counter: binders of control antibody PGV04, counter-screen for PG9 antibody binder project, biochemical, TR-FRET, distinct HIV envelope site; shares compounds with PG9 binder; TR-FRET PGV04 antibody-gp120 binding; inhibition, % at 6.7 µM; 95% of 1,500 active; in the data active means inhibition above about 9.5%
rCAG binder conf: small molecules binding CAG repeat RNA – biochemical, fluorescence, confirmation; inhibition, % at 3 µM; r(CAG) RNA repeat, TO-PRO-1 dye displacement fluorescence; shares compounds with rCAG RNA binder; 70% of 4,300 active;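 active means inhibition above a per-plate cutoff, the mean inhibition of sample wells plus 3 SD, cut at about 35% in these data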;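 further: loss of TO-PRO-1 fluorescence as compound displaces dye from 1x1 AA loop RNA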
dCAG dye counter: displacement of TO-PRO-1 from CAG DNA duplex, counter-screen for rCAG RNA repeat binder project, biochemical, fluorescence, TO-PRO-1 dye, d(CAG) DNA oligo; inhibition, % at 3 µM; d(CAG) DNA oligo TO-PRO-1 dye displacement; 94% of 4,300 active; shares compounds with rCAG RNA binder;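 active means inhibition above its plate's cutoff, the mean test-well inhibition plus 3 SD, cut at about 4.8% in these data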;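 further: hits displace the dye from DNA and so lower well fluorescence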
Large screens that a line does not name were inactive (follow-up assays come after a bar, where shown). Only some compounds are listed: those with a hit (about 2.6% of all), similar ones and a draw of the others.

C=CCSc1nsc(NC(=O)Nc2ccc(F)cc2)n1	NR2E3 ag-1 93, rCAG RNA binder 69 | NR2E3 ag conf 100 | GAL4-VP16 luc 88 | rCAG binder conf inactive | dCAG dye counter 20
O=c1oc2ccccc2c(Nc2cccc3ccccc23)c1[N+](=O)[O-]	rCAG RNA binder 42 | NR2E3 ag conf inactive | GAL4-VP16 luc inactive | rCAG binder conf 45 | dCAG dye counter 12
CC(CO)NS(=O)(=O)c1cccc(Cl)c1F (stereo not given)	none (no result: NR2E3 ag-2)
CCOC(=O)CCc1c(C)c(C#N)c2nc3ccccc3n2c1-n1cnc2ccccc21	PG9 binder 17.3 | PG9 binder conf 22.0 | PGV04 counter 26.5
CC(C)C1Nc2c(O)cc(Cl)c([N+](=O)[O-])c2C2C=CCC21 (stereo not given)	NR2E3 ag-1 99, rCAG RNA binder 37 (no result: NR2E3 ag-2) | NR2E3 ag conf 100 | GAL4-VP16 luc 91 | rCAG binder conf inactive | dCAG dye counter inactive
CCOC(=O)c1cc(-c2cccc(O)c2)oc1C	none (no result: NR2E3 ag-2)
CCN(CC)S(=O)(=O)c1cccc(C(=O)NC(C(=O)NNC(=O)c2ccccc2F)C(C)C)c1 (stereo not given)	none (no result: NR2E3 ag-2)
O=C(COc1cccc2ccccc12)Nc1ccc(Cl)cc1C(=O)O	NR2E3 ag-1 77.9, rCAG RNA binder 68.0 | NR2E3 ag conf 94.7 | GAL4-VP16 luc inactive | rCAG binder conf 66.2 | dCAG dye counter 18.8
Cc1cc(C)c(S(=O)(=O)/N=C2\C=C(Nc3ccc(C(=O)O)cc3)C(=O)c3ccccc32)c(C)c1	NR2E3 ag-1 111.6, rCAG RNA binder 84.5 | NR2E3 ag conf 100.2 | GAL4-VP16 luc 98.0 | rCAG binder conf 80.8 | dCAG dye counter 49.9
Cc1ccc(C)c(NC(=O)c2ccccc2NS(=O)(=O)c2cc([N+](=O)[O-])ccc2C)c1	NR2E3 ag-1 85.5, rCAG RNA binder 39.8 | NR2E3 ag conf 99.3 | GAL4-VP16 luc 89.0 | rCAG binder conf 76.9 | dCAG dye counter 42.9
O=C(CSc1ccc(-c2ccc(F)cc2)nn1)N1CCCc2ccccc21	none | NR2E3 ag conf inactive | GAL4-VP16 luc inactive
CC1(C)CC(=O)C2=C(C1)c1c(ccc3ccccc13)NC2c1cc([N+](=O)[O-])cc([N+](=O)[O-])c1O (stereo not given)	rCAG RNA binder 92.7 | NR2E3 ag conf 98.4 | GAL4-VP16 luc inactive | rCAG binder conf 88.8 | dCAG dye counter 63.8
Cc1noc(C)c1NC(=O)N(C)C[C@@H]1Oc2c(NC(=O)c3ccncc3)cccc2C(=O)N([C@H](C)CO)C[C@@H]1C	none (no result: NR2E3 ag-2)
COc1cccc(C(=O)Nc2nnc(S(=O)(=O)N(C)Cc3ccc(F)cc3)s2)c1	rCAG RNA binder 70.0 | NR2E3 ag conf inactive | GAL4-VP16 luc inactive | rCAG binder conf 64.9 | dCAG dye counter 25.4
CC(NC(=O)C1CCCN(C(=O)c2ccc(Cl)cc2)C1)c1cccc(C(F)(F)F)c1 (stereo not given)	none
CSc1nsc(SCC(=O)Nc2nc3ccc(C)cc3s2)n1	PG9 binder 10 | NR2E3 ag conf inactive | GAL4-VP16 luc inactive | PG9 binder conf 14 | PGV04 counter 18
CCOc1ccc(S(=O)(=O)N2CCCCC2)c2ccccc12	none | NR2E3 ag conf inactive | GAL4-VP16 luc inactive
Cc1ccc(NC(=O)c2c(C(F)(F)F)nn(C)c2SCc2cccc(C(F)(F)F)c2)cc1C	none | NR2E3 ag conf inactive | GAL4-VP16 luc inactive
COc1cccc(Oc2ccc(S(=O)(=O)N3CCCC3)cc2[N+](=O)[O-])c1	none
Cc1nc(NCc2ccc3c(c2)OCO3)c2oc3ccccc3c2n1	none | NR2E3 ag conf inactive | GAL4-VP16 luc inactive
Cc1ccc(C2C(/C=C3/SC(=S)NC3=O)=C(c3cccs3)Oc3ccccc32)cc1 (stereo not given)	NR2E3 ag-1 74.2, rCAG RNA binder 80.0 | NR2E3 ag conf 87.1 | GAL4-VP16 luc inactive | rCAG binder conf 83.3 | dCAG dye counter 51.0
Oc1c(I)cc(Cl)c2cccnc12	none
C=CCOC(=O)c1[nH]c2c(c1C)C(=O)CC(c1cc(OC)c(OC)c(OC)c1)C2 (stereo not given)	none (no result: Rev-erbA mod, rCAG RNA binder, PG9 binder) | NR2E3 ag conf 73 | GAL4-VP16 luc inactive
Cc1cnc(C(=O)Nc2cccc3cccnc23)cn1	NR2E3 ag-1 77 (no result: NR2E3 ag-2) | NR2E3 ag conf inactive | GAL4-VP16 luc inactive
CC12CCC(=O)C=C1CCC1C2C(O)CC2(C)C(c3csc(N)n3)CCC12 (stereo not given)	none (no result: NR2E3 ag-2)
N#C/C(=N\Nc1ccc(Cl)cc1)C(=O)c1ccccc1	NR2E3 ag-1 99, rCAG RNA binder 59 | NR2E3 ag conf 100 | GAL4-VP16 luc 91 | rCAG binder conf 58 | dCAG dye counter 14
O=S(=O)(Nc1nc(-c2ccccc2)cs1)c1cccc(C(F)(F)F)c1	NR2E3 ag-1 70.6, rCAG RNA binder 77.7 | NR2E3 ag conf 87.9 | GAL4-VP16 luc 75.5 | rCAG binder conf 56.8 | dCAG dye counter 22.1
COc1ccccc1/C=C/CN1CCC(n2nccc2NC(=O)CCc2ccccc2)CC1	none | NR2E3 ag conf inactive | GAL4-VP16 luc inactive
O=c1cc(C(F)(F)F)nc(SCc2cccc3ccccc23)[nH]1	NR2E3 ag-1 100.2, rCAG RNA binder 68.7 | NR2E3 ag conf 98.4 | GAL4-VP16 luc 83.8 | rCAG binder conf 40.2 | dCAG dye counter 10.3
